Data from ChEMBL document CHEMBL4602720, “Degradation versus Inhibition: Development of Proteolysis-Targeting Chimeras for Overcoming Statin-Induced Compensatory Upregulation of 3-Hydroxy-3-methylglutaryl Coenzyme A Reductase” (J Med Chem, 2020).

Target: T1, Protein cereblon/3-hydroxy-3-methylglutaryl-coenzyme A reductase (Cricetulus griseus, UniProt P00347+G3H338)
T1 sequence (P00347 whole entry): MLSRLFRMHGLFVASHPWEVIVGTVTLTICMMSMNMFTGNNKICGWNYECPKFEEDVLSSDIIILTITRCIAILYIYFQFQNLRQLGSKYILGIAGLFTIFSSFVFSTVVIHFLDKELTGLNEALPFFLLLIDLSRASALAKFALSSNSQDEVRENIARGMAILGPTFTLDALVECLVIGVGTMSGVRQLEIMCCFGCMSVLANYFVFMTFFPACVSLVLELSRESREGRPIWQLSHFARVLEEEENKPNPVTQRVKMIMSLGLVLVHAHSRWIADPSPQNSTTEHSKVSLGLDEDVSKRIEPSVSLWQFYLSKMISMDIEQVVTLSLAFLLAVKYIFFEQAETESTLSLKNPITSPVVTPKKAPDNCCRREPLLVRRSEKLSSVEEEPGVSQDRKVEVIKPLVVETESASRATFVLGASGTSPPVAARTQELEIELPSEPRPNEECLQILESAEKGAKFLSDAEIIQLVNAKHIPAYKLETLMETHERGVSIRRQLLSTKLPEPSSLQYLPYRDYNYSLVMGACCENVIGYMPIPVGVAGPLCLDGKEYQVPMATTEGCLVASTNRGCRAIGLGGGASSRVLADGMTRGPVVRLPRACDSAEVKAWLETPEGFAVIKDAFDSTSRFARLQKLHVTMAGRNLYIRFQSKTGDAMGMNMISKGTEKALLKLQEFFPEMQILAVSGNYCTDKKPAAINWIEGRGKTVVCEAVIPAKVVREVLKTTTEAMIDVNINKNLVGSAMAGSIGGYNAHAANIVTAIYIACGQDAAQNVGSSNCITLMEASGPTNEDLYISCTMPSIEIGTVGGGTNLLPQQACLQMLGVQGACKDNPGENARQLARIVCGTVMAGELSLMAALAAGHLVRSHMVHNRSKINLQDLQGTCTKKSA
T1 sequence (G3H338 whole entry): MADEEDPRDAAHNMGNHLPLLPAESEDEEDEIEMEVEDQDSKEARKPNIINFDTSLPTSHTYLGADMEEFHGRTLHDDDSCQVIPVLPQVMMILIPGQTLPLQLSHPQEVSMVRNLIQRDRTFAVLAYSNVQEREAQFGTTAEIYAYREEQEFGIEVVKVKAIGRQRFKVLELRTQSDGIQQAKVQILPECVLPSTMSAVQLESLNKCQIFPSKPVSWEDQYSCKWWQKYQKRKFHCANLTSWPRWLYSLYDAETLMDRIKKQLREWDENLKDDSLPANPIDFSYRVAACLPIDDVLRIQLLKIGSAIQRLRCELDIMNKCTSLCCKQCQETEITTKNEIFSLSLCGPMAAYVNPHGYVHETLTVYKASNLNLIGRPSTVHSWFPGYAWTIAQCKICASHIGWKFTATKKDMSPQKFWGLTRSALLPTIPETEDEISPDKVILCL
Test: Protac activity at CRBN/HMGCR in Insig-1/Insig-2 deficient Chinese hamster SRD15 cells assessed as induction of HMGCR degradation after 16 hrs by immunoblotting analysis
Summary of the method: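 SRD15 cells treated with compound at varying concentrations for 16 h, final DMSO ≤0.1%; RIPA lysates (Lowry protein) immunoblotted for HMGCR, densitometry normalized to actin, DMSO set to 1; DC50 = concentration giving 50% loss versus DMSO, fitted to dose-response curve, mean of 3 independent experiments.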

| SMILES | DC50 [nM] |
| --- | --- |
| CC(C)c1c(C(=O)Nc2ccccc2)c(-c2cccc(OCCCCc3cn(CCOCCOCCOCCOCCOCCNc4cccc5c4C(=O)N(C4CCC(=O)NC4=O)C5=O)nn3)c2)c(-c2ccc(F)cc2)n1CC[C@@H](O)C[C@@H](O)CC(=O)O (stereo partly drawn) | > 3000 |
| CC(C)c1c(C(=O)Nc2ccccc2)c(-c2cccc(OCCCCc3cn(CCOCCOCCOCCNc4ccc5c(c4)C(=O)N(C4CCC(=O)NC4=O)C5=O)nn3)c2)c(-c2ccc(F)cc2)n1CC[C@@H](O)C[C@@H](O)CC(=O)O (stereo partly drawn) | > 3000 |
| CC(C)c1c(C(=O)Nc2ccccc2)c(-c2cccc(OCCCCCc3cn(CCOCCOCCOCCNc4ccc5c(c4)C(=O)N(C4CCC(=O)NC4=O)C5=O)nn3)c2)c(-c2ccc(F)cc2)n1CC[C@@H](O)C[C@@H](O)CC(=O)O (stereo partly drawn) | > 3000 |
| CC(C)c1c(C(=O)Nc2ccccc2)c(-c2cccc(OCCCc3cn(CCOCCOCCOCCNc4cccc5c4C(=O)N(C4CCC(=O)NC4=O)C5=O)nn3)c2)c(-c2ccc(F)cc2)n1CC[C@@H](O)C[C@@H](O)CC(=O)O (stereo partly drawn) | > 3000 |
| CC(C)c1c(C(=O)Nc2ccccc2)c(-c2cccc(OCCCCc3cn(CCOCCOCCOCCOCCNc4cccc5c4C(=O)N(C4CCC(=O)NC4=O)C5=O)nn3)c2)c(-c2ccc(F)cc2)n1CC[C@@H](O)C[C@@H](O)CC(=O)O (stereo partly drawn) | 400 |
| CC(C)c1c(C(=O)Nc2ccccc2)c(-c2cccc(OCCCCCc3cn(CCOCCOCCOCCOCCOCCNc4cccc5c4C(=O)N(C4CCC(=O)NC4=O)C5=O)nn3)c2)c(-c2ccc(F)cc2)n1CC[C@@H](O)C[C@@H](O)CC(=O)O (stereo partly drawn) | 600 |
| CC(C)c1c(C(=O)Nc2ccccc2)c(-c2cccc(OCCCc3cn(CCOCCOCCOCCNc4ccc5c(c4)C(=O)N(C4CCC(=O)NC4=O)C5=O)nn3)c2)c(-c2ccc(F)cc2)n1CC[C@@H](O)C[C@@H](O)CC(=O)O (stereo partly drawn) | > 3000 |
| CCN1C(=O)CCC(N2C(=O)c3cccc(NCCOCCOCCOCCOCCn4cc(CCCOc5cccc(-c6c(C(=O)Nc7ccccc7)c(C(C)C)n(CC[C@@H](O)C[C@@H](O)CC(=O)O)c6-c6ccc(F)cc6)c5)nn4)c3C2=O)C1=O (stereo partly drawn) | > 3000 |
| CC(C)c1c(C(=O)Nc2ccccc2)c(-c2cccc(OCCCCCc3cn(CCOCCOCCNc4cccc5c4C(=O)N(C4CCC(=O)NC4=O)C5=O)nn3)c2)c(-c2ccc(F)cc2)n1CC[C@@H](O)C[C@@H](O)CC(=O)O (stereo partly drawn) | > 3000 |
| CC(C)c1c(C(=O)Nc2ccccc2)c(-c2cccc(OCCCCCc3cn(CCOCCOCCOCCOCCNc4cccc5c4C(=O)N(C4CCC(=O)NC4=O)C5=O)nn3)c2)c(-c2ccc(F)cc2)n1CC[C@@H](O)C[C@@H](O)CC(=O)O (stereo partly drawn) | 500 |
| CC(C)c1c(C(=O)Nc2ccccc2)c(-c2cccc(OCCCCCc3cn(CCOCCOCCOCCOCCNc4ccc5c(c4)C(=O)N(C4CCC(=O)NC4=O)C5=O)nn3)c2)c(-c2ccc(F)cc2)n1CC[C@@H](O)C[C@@H](O)CC(=O)O (stereo partly drawn) | > 3000 |
| CC(C)c1c(C(=O)Nc2ccccc2)c(-c2cccc(OCCCc3cn(CCOCCOCCOCCOCCOCCNc4cccc5c4C(=O)N(C4CCC(=O)NC4=O)C5=O)nn3)c2)c(-c2ccc(F)cc2)n1CC[C@@H](O)C[C@@H](O)CC(=O)O (stereo partly drawn) | 200 |
| CC(C)c1c(C(=O)Nc2ccccc2)c(-c2cccc(OCCCCc3cn(CCOCCOCCOCCOCCNc4ccc5c(c4)C(=O)N(C4CCC(=O)NC4=O)C5=O)nn3)c2)c(-c2ccc(F)cc2)n1CC[C@@H](O)C[C@@H](O)CC(=O)O (stereo partly drawn) | > 3000 |

Further lines, results first:

| DC50 [nM] | SMILES |
| --- | --- |
| > 3000 | CC(C)c1c(C(=O)Nc2ccccc2)c(-c2cccc(OCCCCc3cn(CCOCCOCCOCCNc4cccc5c4C(=O)N(C4CCC(=O)NC4=O)C5=O)nn3)c2)c(-c2ccc(F)cc2)n1CC[C@@H](O)C[C@@H](O)CC(=O)O (stereo partly drawn) |
| > 3000 | CC(C)c1c(C(=O)Nc2ccccc2)c(-c2cccc(OCCCc3cn(CCCCOCCCc4cccc5c4CN(C4CCC(=O)NC4=O)C5=O)nn3)c2)c(-c2ccc(F)cc2)n1CC[C@@H](O)C[C@@H](O)CC(=O)O (stereo partly drawn) |
| 2300 | CC(C)c1c(C(=O)Nc2ccccc2)c(-c2cccc(OCCCc3cn(CCCCCOCCCc4cccc5c4CN(C4CCC(=O)NC4=O)C5=O)nn3)c2)c(-c2ccc(F)cc2)n1CC[C@@H](O)C[C@@H](O)CC(=O)O (stereo partly drawn) |
| > 3000 | CC(C)c1c(C(=O)Nc2ccccc2)c(-c2cccc(OCCCc3cn(CCCOCCCc4cccc5c4CN(C4CCC(=O)NC4=O)C5=O)nn3)c2)c(-c2ccc(F)cc2)n1CC[C@@H](O)C[C@@H](O)CC(=O)O (stereo partly drawn) |
| 600 | CC(C)c1c(C(=O)Nc2ccccc2)c(-c2cccc(OCCCc3cn(CCCCCCCOCCCc4cccc5c4CN(C4CCC(=O)NC4=O)C5=O)nn3)c2)c(-c2ccc(F)cc2)n1CC[C@@H](O)C[C@@H](O)CC(=O)O (stereo partly drawn) |
| 500 | CC(C)c1c(C(=O)Nc2ccccc2)c(-c2cccc(OCCCCCCCc3cn(CCCCCCCNc4cccc5c4C(=O)N(C4CCC(=O)NC4=O)C5=O)nn3)c2)c(-c2ccc(F)cc2)n1CC[C@@H](O)C[C@@H](O)CC(=O)O (stereo partly drawn) |
| > 3000 | CC(C)c1c(C(=O)Nc2ccccc2)c(-c2cccc(OCCCc3cn(CCCCOCC#Cc4cccc5c4CN(C4CCC(=O)NC4=O)C5=O)nn3)c2)c(-c2ccc(F)cc2)n1CC[C@@H](O)C[C@@H](O)CC(=O)O (stereo partly drawn) |
| > 3000 | CC(C)c1c(C(=O)Nc2ccccc2)c(-c2cccc(OCCCc3cn(CCOCCCc4cccc5c4CN(C4CCC(=O)NC4=O)C5=O)nn3)c2)c(-c2ccc(F)cc2)n1CC[C@@H](O)C[C@@H](O)CC(=O)O (stereo partly drawn) |
| > 3000 | CC(C)c1c(C(=O)Nc2ccccc2)c(-c2cccc(OCCCc3cn(CCCOCC#Cc4cccc5c4CN(C4CCC(=O)NC4=O)C5=O)nn3)c2)c(-c2ccc(F)cc2)n1CC[C@@H](O)C[C@@H](O)CC(=O)O (stereo partly drawn) |
| > 3000 | CC(C)c1c(C(=O)Nc2ccccc2)c(-c2cccc(OCCCCc3cn(CCOCCOCCNc4cccc5c4C(=O)N(C4CCC(=O)NC4=O)C5=O)nn3)c2)c(-c2ccc(F)cc2)n1CC[C@@H](O)C[C@@H](O)CC(=O)O (stereo partly drawn) |
| > 3000 | CC(C)c1c(C(=O)Nc2ccccc2)c(-c2cccc(OCCCc3cn(CCOCC#Cc4cccc5c4CN(C4CCC(=O)NC4=O)C5=O)nn3)c2)c(-c2ccc(F)cc2)n1CC[C@@H](O)C[C@@H](O)CC(=O)O (stereo partly drawn) |
| 300 | CC(C)c1c(C(=O)Nc2ccccc2)c(-c2cccc(OCCCCCCc3cn(CCCCCCCNc4cccc5c4C(=O)N(C4CCC(=O)NC4=O)C5=O)nn3)c2)c(-c2ccc(F)cc2)n1CC[C@@H](O)C[C@@H](O)CC(=O)O (stereo partly drawn) |
| > 3000 | CC(C)c1c(C(=O)Nc2ccccc2)c(-c2cccc(OCCCc3cn(CCOCCOCCNc4cccc5c4C(=O)N(C4CCC(=O)NC4=O)C5=O)nn3)c2)c(-c2ccc(F)cc2)n1CC[C@@H](O)C[C@@H](O)CC(=O)O (stereo partly drawn) |
| > 3000 | CC(C)c1c(C(=O)Nc2ccccc2)c(-c2cccc(OCCCc3cn(CCOCCNc4cccc5c4C(=O)N(C4CCC(=O)NC4=O)C5=O)nn3)c2)c(-c2ccc(F)cc2)n1CC[C@@H](O)C[C@@H](O)CC(=O)O (stereo partly drawn) |
| 3000 | CC(C)c1c(C(=O)Nc2ccccc2)c(-c2cccc(OCCCCCc3cn(CCOCCNc4cccc5c4C(=O)N(C4CCC(=O)NC4=O)C5=O)nn3)c2)c(-c2ccc(F)cc2)n1CC[C@@H](O)C[C@@H](O)CC(=O)O (stereo partly drawn) |
| 700 | CC(C)c1c(C(=O)Nc2ccccc2)c(-c2cccc(OCCCc3cn(CCCCCCCOCC#Cc4cccc5c4CN(C4CCC(=O)NC4=O)C5=O)nn3)c2)c(-c2ccc(F)cc2)n1CC[C@@H](O)C[C@@H](O)CC(=O)O (stereo partly drawn) |
| 500 | CC(C)c1c(C(=O)Nc2ccccc2)c(-c2cccc(OCCCc3cn(CCCCCCOCCCc4cccc5c4CN(C4CCC(=O)NC4=O)C5=O)nn3)c2)c(-c2ccc(F)cc2)n1CC[C@@H](O)C[C@@H](O)CC(=O)O (stereo partly drawn) |
| > 3000 | CC(C)c1c(C(=O)Nc2ccccc2)c(-c2cccc(OCCCCc3cn(CCOCCNc4cccc5c4C(=O)N(C4CCC(=O)NC4=O)C5=O)nn3)c2)c(-c2ccc(F)cc2)n1CC[C@@H](O)C[C@@H](O)CC(=O)O (stereo partly drawn) |
| 200 | CC(C)c1c(C(=O)Nc2ccccc2)c(-c2cccc(OCCCc3cn(CCCCCCOCC#Cc4cccc5c4CN(C4CCC(=O)NC4=O)C5=O)nn3)c2)c(-c2ccc(F)cc2)n1CC[C@@H](O)C[C@@H](O)CC(=O)O (stereo partly drawn) |
| 1800 | CC(C)c1c(C(=O)Nc2ccccc2)c(-c2cccc(OCCCCCc3cn(CCOCCOCCOCCNc4cccc5c4C(=O)N(C4CCC(=O)NC4=O)C5=O)nn3)c2)c(-c2ccc(F)cc2)n1CC[C@@H](O)C[C@@H](O)CC(=O)O (stereo partly drawn) |
